In data set [1] the test system is Rattus norvegicus. In words: Antihypertensive activity in Wistar rat assessed as inhibition of methoxamine-induced change in blood pressure at 0.1 mg/kg, iv administered 10 mins after methoxamine challenge. The format is functional. A digest of the protocol:
(§1)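 Male Wistar rats (200–290 g) anaesthetized with i.p. thiopental 70 mg/kg, maintained by thiopental infusion, 36–37 °C. Carotid catheter for BP/HR, jugular line for infusion. Methoxamine i.v. infusion 10 or 20 µg/kg/min began 10 min before 0.1 mg/kg i.v. bolus. Readout is ΔMAP or ΔHR from time 0. Five to seven rats per group; repeated-measures ANOVA.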

In data set [2] the test system is Rattus norvegicus. Put plainly: Antihypertensive activity in Wistar rat assessed as inhibition of methoxamine-induced change in blood pressure at 0.1 mg/kg, iv administered 10 mins after 10 ug/kg/min methoxamine challenge. On the set-up: dose 0.1 mg/kg. The format is functional, organism-based. In a few lines:
as §1

The test system of data set [3] is Rattus norvegicus. In words: Antihypertensive activity in Wistar rat assessed as inhibition of methoxamine-induced change in heart rate at 0.1 mg/kg, iv co-administered with 10 ug/kg/min methoxamine challenge. The format is functional, organism-based. On the set-up: dose 0.1 mg/kg. A digest of the protocol:
as §1

Data set [4] relates to Rattus norvegicus. In words: Anxiolytic activity in Sprague-Dawley rat assessed as loss of righting reflex at 10 ug/kg, ip measured after 30 mins. The format is functional, organism-based. A digest of the protocol: (§2)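 Male Sprague–Dawley rats (250–270 g) were handled by the experimenter one day before testing. Compound was dissolved in sterile saline and given i.p. If no loss of righting reflex occurred after 5 min, the dose was repeated, up to 2000 µg/kg cumulative. Animals were watched for righting reflex, locomotion, motor coordination and behaviour. Righting reflex was scored at 30 min.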

Data set [5] has as its system Rattus norvegicus. Put plainly: Anxiolytic activity in Sprague-Dawley rat assessed as loss of righting reflex at 500 ug/kg, ip measured after 30 mins. The format is functional, organism-based. In a few lines:
as §2

Data set [6] relates to Rattus norvegicus. In words: Toxicity in Sprague-Dawley rat assessed as calm behavior at 10 to 2000 ug/kg, ip measured after 30 mins. The format is organism-based. As to conditions: in vivo, 0.5 h.
The test system of data set [7] is Rattus norvegicus. Put plainly: Toxicity in Sprague-Dawley rat assessed as subdued state at 10 to 2000 ug/kg, ip measured after 30 mins. The format is organism-based. As to conditions: in vivo, 0.5 h. A digest of the protocol: as §2
In data set [8] the test system is Rattus norvegicus. In words: Antihypertensive activity in Wistar rat assessed as inhibition of methoxamine-induced change in heart rate at 0.1 mg/kg, iv administered 10 mins after 20 ug/kg/min methoxamine challenge. The format is functional, organism-based. Also noted: dose 0.1 mg/kg. In a few lines: as §1

Activity calls are given as the source filed them. No cut-off for these calls is given here.

As to `Cl.Clc1cccc2cnn(CC3=NCCN3)c12`, the Activity is -47.7 mmHg with Rattus norvegicus [1], “Non-toxic” in the data set on Rattus norvegicus [6] and “Non-toxic” with Rattus norvegicus [7]. Besides, the result in the data set with Rattus norvegicus [2], in the data set with Rattus norvegicus [4], with Rattus norvegicus [5] and in the data set with Rattus norvegicus [8] was inactive. In addition, in the data set on Rattus norvegicus [3], the result was Active.

These data come from ChEMBL document CHEMBL1926556, “Synthesis and biological activities of 2-[(heteroaryl)methyl]imidazolines” (Bioorg Med Chem, 2012).
